From ChEMBL document CHEMBL4152343, “Design, Synthesis, and Pharmacological Evaluation of Second-Generation Tetrahydroisoquinoline-Based CXCR4 Antagonists with Favorable ADME Properties” (J Med Chem, 2018)

Assays:
Cytochrome P450 2D6 = Cytochrome P450 2D6 (Homo sapiens, UniProt P10635); test: Inhibition of recombinant human CYP2D6 expressed in insect cells microsomes using AMMC as substrate preincubated for 30 mins followed by NADP addition and measured after 45 mins by fluorescence analysis; format: ADME
Cytochrome P450 3A4 = Cytochrome P450 3A4 (Homo sapiens, UniProt P08684); test: Inhibition of human CYP3A4; format: ADME
[1] = Metabolic stability in mouse liver microsomes assessed as parent compound remaining after 10 mins by LC-MS/MS analysis; format: ADME, microsome; conditions: read-out: Stability
Summary of the method: (§1)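 Compound depletion measured by LC/MS/MS after 10 min at 37 °C in liver microsome preparations (CYP450 and other NADP-dependent enzymes). Values are % of compound remaining; duplicates in a single experiment.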

[2] = target: T1, C-X-C chemokine receptor type 4 (Homo sapiens, UniProt P61073); test: Agonist activity at CXCR4 in human CCRF-CEM cells assessed as induction of calcium release incubated for 25 mins by calcium flux assay; format: functional, cell-based
Summary of the method: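 CCRF-CEM T lymphoblasts (endogenous CXCR4) in HBSS/20 mM HEPES/0.1% fatty-acid-free BSA, 40,000 cells/well, dye-loaded 30 min at 37°C, then 15 min at room temperature. Compounds added at final 25,000–0.423 nM (0.5% DMSO) and calcium flux read by FDSS for 90 s.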

[3] = target: Muscarinic acetylcholine receptor; test: Antagonist activity at mAChR in human CCRF-CEM cells assessed as inhibition of acetylcholine-induced calcium release preincubated for 25 mins followed by acetylcholine stimulation and measured for 90 secs by calcium flux assay; format: functional, cell-based
Summary of the method: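 Endogenous muscarinic receptors in CCRF-CEM cells (HBSS/HEPES/BSA buffer, 40,000 cells/well, dye-loaded 30 min at 37°C). Calcium flux recorded 90 s by FDSS. IC50 by 4-parameter logistic fit against an internal control compound; duplicate wells, single experiment.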

[4] = target: T1, C-X-C chemokine receptor type 4; test: Antagonist activity at CXCR4 in human CCRF-CEM cells assessed as inhibition of SDF-1alpha-induced calcium release preincubated for 25 mins followed by SDF-1alpha stimulation and measured for 90 secs by calcium flux assay; format: functional, cell-based
[5] = Permeability of compound at pH 7.4 by PAMPA; format: ADME; conditions: read-out: permeability
Summary of the method: (§2)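 Compound from 10 mM DMSO stock diluted 1:100 to 100 µM (1% DMSO) in pH 7.4 or pH 5.5 donor buffer, then filtered. Lipid-coated filter membrane with pH 7.4 acceptor buffer; incubated 4 h at room temperature. UV plate reading gives Pc. Duplicates in two independent experiments unless noted.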

[6] = Metabolic stability in human liver microsomes assessed as parent compound remaining after 10 mins by LC-MS/MS analysis; format: ADME, microsome; conditions: read-out: Stability; summary of the method: as §1
[7] = Permeability of compound at pH 5.5 by PAMPA; format: ADME; conditions: read-out: permeability; summary of the method: as §2

Sequence of Cytochrome P450 2D6 (P10635 whole entry): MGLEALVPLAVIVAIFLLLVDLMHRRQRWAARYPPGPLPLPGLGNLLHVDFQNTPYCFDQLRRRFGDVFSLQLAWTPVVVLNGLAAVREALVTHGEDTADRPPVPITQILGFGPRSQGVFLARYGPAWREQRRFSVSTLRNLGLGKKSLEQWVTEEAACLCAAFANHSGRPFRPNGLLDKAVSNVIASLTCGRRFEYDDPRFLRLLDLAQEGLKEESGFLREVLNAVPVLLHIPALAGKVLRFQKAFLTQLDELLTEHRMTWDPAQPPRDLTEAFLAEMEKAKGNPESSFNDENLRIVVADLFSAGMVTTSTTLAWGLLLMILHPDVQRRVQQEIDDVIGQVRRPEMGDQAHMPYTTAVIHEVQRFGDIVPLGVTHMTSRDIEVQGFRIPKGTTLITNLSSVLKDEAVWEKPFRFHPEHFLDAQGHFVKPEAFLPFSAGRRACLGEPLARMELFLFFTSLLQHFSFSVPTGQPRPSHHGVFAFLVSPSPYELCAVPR
Sequence of Cytochrome P450 3A4 (P08684 whole entry): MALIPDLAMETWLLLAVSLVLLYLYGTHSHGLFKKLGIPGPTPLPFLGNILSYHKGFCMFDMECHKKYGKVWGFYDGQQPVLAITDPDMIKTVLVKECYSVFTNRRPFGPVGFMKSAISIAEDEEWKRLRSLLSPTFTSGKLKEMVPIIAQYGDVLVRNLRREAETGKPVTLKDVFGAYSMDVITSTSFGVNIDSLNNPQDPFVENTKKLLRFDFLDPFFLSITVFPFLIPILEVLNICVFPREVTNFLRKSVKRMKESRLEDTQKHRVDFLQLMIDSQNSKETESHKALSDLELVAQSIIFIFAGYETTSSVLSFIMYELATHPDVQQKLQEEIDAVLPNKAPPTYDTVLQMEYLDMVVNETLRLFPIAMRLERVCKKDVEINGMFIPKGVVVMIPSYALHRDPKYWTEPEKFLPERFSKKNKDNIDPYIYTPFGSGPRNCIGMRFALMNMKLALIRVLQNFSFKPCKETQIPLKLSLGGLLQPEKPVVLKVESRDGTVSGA
T1 sequence (P61073 whole entry): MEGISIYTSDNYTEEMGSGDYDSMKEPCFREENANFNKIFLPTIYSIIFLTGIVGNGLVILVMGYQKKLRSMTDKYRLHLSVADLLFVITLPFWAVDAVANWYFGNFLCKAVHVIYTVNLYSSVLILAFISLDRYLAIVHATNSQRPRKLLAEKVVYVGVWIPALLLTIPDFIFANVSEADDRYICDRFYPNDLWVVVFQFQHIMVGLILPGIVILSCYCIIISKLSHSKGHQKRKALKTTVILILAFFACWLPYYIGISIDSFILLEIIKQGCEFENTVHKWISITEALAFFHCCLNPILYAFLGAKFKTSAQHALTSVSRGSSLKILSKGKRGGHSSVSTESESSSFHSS

SMILES | IC50 (Cytochrome P450 2D6) | IC50 (Cytochrome P450 3A4) | remaining at 10 min [1] | EC50 [2] | IC50 [3] | IC50 [4] | Papp [5] | remaining at 10 min [6] | Papp [7]
CN(C[C@H]1Cc2c(cccc2N2C[C@H]3C[C@@H]2CN3)CN1)[C@H]1CCCc2cccnc21 | > 20 µM | > 20 µM | 95.9% | > 30 µM | > 16.7 µM |  |  | 100% | 
Cc1cccnc1CN(C)C[C@H]1Cc2c(cccc2N2CCNCC2)CN1 | 100 µM | 1.42 µM |  | > 30 µM | 11.1 µM |  | 19.3 ×10⁻⁶ cm/s | 69.2% | 
CN(C[C@H]1Cc2c(cccc2N2C[C@@H]3C[C@H]2CN3)CN1)[C@H]1CCCc2cccnc21 | > 20 µM | > 20 µM | 36.3% | > 30 µM | > 16.7 µM | 0.146 µM |  | 100% | 
CN(C[C@@H]1Cc2c(cccc2N2CCNCC2)CN1)[C@H]1CCCc2cccnc21 | > 20 µM | > 20 µM | 54.6% | > 30 µM | 2.1 µM | 0.313 µM | 0.4 ×10⁻⁶ cm/s | 94.2% | 
CN(C[C@H]1Cc2c(cccc2N2CCN3CCC[C@H]3C2)CN1)[C@H]1CCCc2cccnc21 | > 20 µM | > 20 µM | 40.1% | > 30 µM | > 16.7 µM |  | 16.7 ×10⁻⁶ cm/s | 36.6% | 
Cc1ccc(CN(C)C[C@H]2Cc3c(cccc3N3CCNCC3)CN2)nc1 | 100 µM | > 20 µM |  | > 30 µM | 9.56 µM |  | 22.5 ×10⁻⁶ cm/s | 76.8% | 
CCN(C[C@H]1Cc2c(cccc2N2CCNCC2)CN1)[C@H]1CCCc2cccnc21 | > 20 µM | > 20 µM | 53.8% | > 30 µM | 8.6 µM | 0.0148 µM | 7.5 ×10⁻⁶ cm/s | 79.1% | 
C[C@@H]1CN(c2cccc3c2C[C@H](CN(C)[C@H]2CCCc4cccnc42)NC3)C[C@H](C)N1 | > 20 µM | > 20 µM | 85.6% | > 30 µM | > 33.3 µM | 0.061 µM | 3.9 ×10⁻⁶ cm/s | 100% | 
Cc1cnc(CN(C)C[C@H]2Cc3c(cccc3N3CCNCC3)CN2)c(C)c1 | > 20 µM | > 20 µM |  | > 30 µM | 15.4 µM |  |  |  | 
CCN1CCN(c2cccc3c2C[C@H](CN(C)[C@H]2CCCc4cccnc42)NC3)CC1 | > 20 µM | > 20 µM | 18.8% | > 30 µM | > 33.3 µM | 0.0138 µM | 20.5 ×10⁻⁶ cm/s | 0% | 
C[C@@H]1CN(c2cccc3c2C[C@H](CN(C)[C@H]2CCCc4cccnc42)NC3)C[C@H](C)N1C | > 20 µM | > 20 µM | 39.6% | > 30 µM | 15.1 µM |  | 14.2 ×10⁻⁶ cm/s | 24.6% | 
CN1Cc2cccc(N3CCNCC3)c2C[C@@H]1CN(C)[C@H]1CCCc2cccnc21 | > 20 µM | > 20 µM | 100% | > 30 µM | 26.3 µM |  | 0.3 ×10⁻⁶ cm/s | 100% | 
CN1CCN(c2cccc3c2C[C@H](CN(C)[C@H]2CCCc4cccnc42)NC3)CC1 | > 20 µM | > 20 µM | 17% | > 30 µM | > 33.3 µM |  | 99.6 ×10⁻⁶ cm/s | 75.8% | 
CN(C[C@H]1Cc2c(cccc2N2CCNC(C)(C)C2)CN1)[C@H]1CCCc2cccnc21 | > 20 µM | > 20 µM | 44% | > 30 µM | 17.9 µM |  |  | 100% | 
CC(C)N(C[C@H]1Cc2c(cccc2N2CCNCC2)CN1)[C@H]1CCCc2cccnc21 | > 20 µM | > 20 µM | 91% | > 30 µM | 8.34 µM | 0.364 µM | 1.6 ×10⁻⁶ cm/s | 75% | 
OCCN(C[C@H]1Cc2c(cccc2N2CCNCC2)CN1)[C@H]1CCCc2cccnc21 | > 20 µM | > 20 µM | 60.3% | > 30 µM | > 33.3 µM | 0.195 µM | 1.1 ×10⁻⁶ cm/s | 94.4% | 
CN(C[C@H]1Cc2c(cccc2N2CCN(C3COC3)CC2)CN1)[C@H]1CCCc2cccnc21 | > 20 µM | > 20 µM | 50.8% | > 30 µM | > 16.7 µM |  | 72.5 ×10⁻⁶ cm/s | 83.1% | 
CN1CCN(c2cccc3c2C[C@H](CN(C)[C@H]2CCCc4cccnc42)N(C)C3)CC1 | > 20 µM | > 20 µM | 41.7% | > 30 µM | > 16.7 µM | 0.171 µM | 36.4 ×10⁻⁶ cm/s | 83.3% | 

Other lines, results leading:

IC50 (Cytochrome P450 2D6) | IC50 (Cytochrome P450 3A4) | remaining at 10 min [1] | EC50 [2] | IC50 [3] | IC50 [4] | Papp [5] | remaining at 10 min [6] | Papp [7] | SMILES
8.13 µM | > 20 µM | 15.1% | > 30 µM | > 16.7 µM | 0.0169 µM | 14.3 ×10⁻⁶ cm/s | 56.6% |  | CC(C)N1CCN(c2cccc3c2C[C@H](CN(C)[C@H]2CCCc4cccnc42)NC3)CC1
8.57 µM | > 20 µM | 88.3% | > 30 µM | 21.6 µM |  | 8.7 ×10⁻⁶ cm/s | 82.1% |  | c1cnc2c(c1)CCC[C@@H]2N(CC1CC1)C[C@H]1Cc2c(cccc2N2CCNCC2)CN1
> 20 µM | > 20 µM |  | > 30 µM | > 16.7 µM |  | 32.3 ×10⁻⁶ cm/s | 67.8% |  | CN1CCN(c2cccc3c2C[C@H](CN2CCC[C@H]4CCc5cccnc5[C@H]42)NC3)CC1
2.52 µM | 3.16 µM | 46.1% | > 30 µM | 1.98 µM | 0.0179 µM |  | 27.4% | 12.9 ×10⁻⁶ cm/s | CN(C[C@H]1Cc2c(cccc2N2CCN(c3ccccn3)CC2)CN1)[C@H]1CCCc2cccnc21
11 µM | 6.79 µM | 40.4% | > 30 µM | 10.8 µM | 0.00447 µM |  | 4.2% | 8.2 ×10⁻⁶ cm/s | CN(C[C@H]1Cc2c(cccc2N2CCN(Cc3ccccn3)CC2)CN1)[C@H]1CCCc2cccnc21
> 20 µM | > 20 µM |  | > 30 µM | > 16.7 µM |  | 0.9 ×10⁻⁶ cm/s | 100% |  | Cc1cnc2c(c1)CCC[C@@H]2N(C)C[C@H]1Cc2c(cccc2N2CCNCC2)CN1
6.48 µM | 2.21 µM | 72.3% | > 30 µM | 9.25 µM | > 16.7 µM | 14.1 ×10⁻⁶ cm/s | 90.3% |  | CN(C[C@H]1Cc2c(cccc2N2CCN(c3cccc(C(F)(F)F)c3)CC2)CN1)[C@H]1CCCc2cccnc21
12 µM | > 20 µM | 87.4% | > 30 µM | 3.16 µM | 0.0322 µM | 2.65 ×10⁻⁶ cm/s | 100% |  | CCCN(C[C@H]1Cc2c(cccc2N2CCNCC2)CN1)[C@H]1CCCc2cccnc21
6.09 µM | 4.23 µM | 7% | > 30 µM | > 33.3 µM | 0.0235 µM | 26.5 ×10⁻⁶ cm/s | 15.5% |  | CN(C[C@H]1Cc2c(cccc2N2CCN(C3CC3)CC2)CN1)[C@H]1CCCc2cccnc21
14.2 µM | > 20 µM | 83.7% | > 30 µM | 5.6 µM | 0.154 µM | 0.1 ×10⁻⁶ cm/s | 90.3% |  | COCCN(C[C@H]1Cc2c(cccc2N2CCNCC2)CN1)[C@H]1CCCc2cccnc21
8.45 µM | 5.62 µM | 76.6% | > 30 µM | > 33.3 µM |  |  | 68.6% |  | FC1(F)CCC(CN(C[C@H]2Cc3c(cccc3N3CCNCC3)CN2)[C@H]2CCCc3cccnc32)CC1
5.72 µM | 1.78 µM | 85.6% | > 30 µM | > 33.3 µM | 0.715 µM | 0.9 ×10⁻⁶ cm/s | 81.6% |  | c1cnc2c(c1)CCC[C@@H]2N(CC1CCCCC1)C[C@H]1Cc2c(cccc2N2CCNCC2)CN1
